# Compound activity deposited in PubChem BioAssay by several laboratories.
# In the library only some 9.4% were active in any assay of this set; here they are far more common.
# SKKanGAS inh: blocks kanamycin growth of S. pyogenes SKKanGAS strain. inhibition, % at 7.5 µM. AID 1662. BacTiter-Glo, 6 h. actives 1.3% (n = 300,000);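 active means mean replicate score, as percent of positive control median, at least 50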;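 further: strain carries kanamycin resistance gene driven by streptokinase promoter and grows in 40 µg/ml kanamycin; loss of luminescence reflects streptokinase promoter inhibition or plain growth inhibition; 0% = median of DMSO wells and 100% = positive control at its reference dose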
# T cruzi inh: blocks replication of Trypanosoma cruzi; inhibition, % (no concentration beside the values); T. cruzi beta-gal in NIH3T3, luminescence, 90 h; actives 1.4% (n = 300,000); AID 1885;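 active means mean inhibition across valid replicates above about 55%, limit read from the data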;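 further: signal also drops with host cell toxicity which is not excluded here; 0% = plate median of DMSO wells and 100% = zero luminescence signal; higher percent means less beta-gal luminescence so fewer parasites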
#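 assay system = mouse NIH/3T3 fibroblasts infected with β-gal-expressing T. cruzi Tulahuen C4 | input = 5,000 NIH/3T3 host cells per well | buffer or medium = DMEM plus 2% FBS | timing = 3 h host attachment, then at least 90 h co-culture | measured by = GalScreen luminescence, 60 min | evaluation = luminescence reflecting intracellular parasite burden, expressed as percent inhibition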
# Lmaj promast: reduces viability of Leishmania major promastigotes | actives 9% (n = 200,000) | inhibition, % at 10 µM | resazurin fluorescence viability; in the data active means inhibition above about 50%;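 further: promastigotes grown with compound for 44 hours at 28 °C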
# Mdm2-MdmX inh: disrupts the human Mdm2-MdmX interaction; SaOS-2 split-luciferase Mdm2/MdmX complementation, luminescence; actives 3% (n = 330,000); O15151+Q00987; inhibition, % at 8 µM;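 active means inhibition of at least 50% at 8 µM in the primary screen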
# CSC inhib: cancer stem cell inhibition | cancer stem cell-like cells viability, luminescence | inhibition, % at 7.5 µM | actives 1.1% (n = 300,000) | AID 2717; in the data active means inhibition above about 75%; tested in HMLE shEcad cells
# Beta cell apopt: blocks beta cell apoptosis; protection from apoptosis, % (no concentration beside the values); AID 435005; actives 0.8% (n = 300,000); INS-1E cytokine-induced death, ATP luminescence, 48 h; percent of positive-control rescue, neutral wells zero;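 active means Every replicate reaches about 75%, or at least half do and their mean reaches it too, limit read from the data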;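 further: 0% = cytokine-treated negative control wells and 100% = positive control rescue; higher means more ATP so stronger rescue from cytokine killing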
# Mdm2 MdmX conf: confirmation of human Mdm2/MdmX interaction inhibitors | shares compounds with Mdm2-MdmX inh | Mdm2-MdmX binding, luminescent assay | inhibition, % at 8 µM | actives 55% (n = 10,000); in the data active means inhibition above about 40%
# Full FLuc ctr: inhibits full-length luciferase, flagging false Mdm2/MdmX hits. AID 504607. actives 77% (n = 6,200). SaOS-2 full-length luciferase counterscreen, luminescence. inhibition, % at 8 µM. shares compounds with Mdm2-MdmX inh;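 active means mean inhibition at 8 µM reaching about 37%, which flags the compound as non-specific, limit read from the data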;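 further: p53-null SaOS-2 cells with luciferase driven by a doxycycline-inducible promoter; compound on cells about two nights before reading with doxycycline added after day one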
# * = called active by the depositor; u = inconclusive; x = not tested or not shown.
SMILES,SKKanGAS inh,T cruzi inh,Lmaj promast,Mdm2-MdmX inh,CSC inhib,Beta cell apopt,Mdm2 MdmX conf,Full FLuc ctr
CN(C)C(=O)CSc1cccc2cccnc12,13.0,44.0,100.4*,70.3*,50.6,-13.1,-3.3,x
O=C(CCCN1C(=O)/C(=C\c2cccs2)SC1=S)Nc1ccc(O)cc1,8.6,13.9,x,77.8*,x,-2.6,70.9*,31.8
COc1cc(OC)cc(C(=O)Nc2ccccc2-c2nnn(CC(=O)Nc3cc(C)on3)n2)c1,30.4,7.9,x,71.5*,6.4,3.3,24.4,x
O=C(C1CCN(c2nnc(-n3cccc3)s2)CC1)N1CCN(Cc2ccc3c(c2)OCO3)CC1,-10.7,26.0,-6.8,-7.9,-20.8,-4.4,x,x
Cc1ccc2cc(/C=N/Nc3nc4ccccc4[nH]3)c(Cl)nc2c1,-7.0,10.4,11.7,x,x,x,x,x
NC1=NC(=Nc2cccc(Cl)c2)c2ccccc21,-11.6,-8.6,-1.2,51.3*,19.6,-5.9,15.7,x
Cc1cc(C(=O)Oc2cccnc2)ccc1[N+](=O)[O-],4.4,-16.0,-2.5,-12.6,-5.1,-1.6,x,x
Cc1onc(-c2c(Cl)cccc2Cl)c1C(=O)c1c[nH]c(C(=O)NCCCN2CCOCC2)c1,-0.9,-1.4,-0.6,-32.3,17.6,2.2,x,x
Cc1cc(C)c2oc(-c3ccc(Cl)c(NC(=O)c4ccc(C#N)cc4F)c3)nc2c1,-7.9,-11.1,13.0,69.4*,7.3,-7.9,-11.6,x
COc1cccc(CNC(=O)CCC2CCCN(C(=O)C3=CC(=O)CC(C)(C)O3)C2)c1 (stereo not given),-4.9,7.5,-2.3,8.6,-9.4,-4.7,x,x
COc1nc(Nc2nc3ccccc3c(=O)[nH]2)nc2ccc(C)cc12,85.2*,58.3*,x,65.5*,125.5*,97.1*,42.8*,75.8*
CC(=O)CSc1ccc(-c2nc3cc(C)c(C)cc3[nH]2)cn1,-4.0,13.6,80.2*,67.8*,15.5,5.7,66.7*,66.3*
O=C(Nc1cc(F)cc(F)c1)c1ccc(NCCc2ccccc2)c([N+](=O)[O-])c1,-0.7,-8.5,-7.1,18.2,-6.2,6.5,x,x
CCN(CC)CCN(Cc1cc2ccc(C)cc2[nH]c1=O)C(=O)NC1CCCCC1,5.0,8.8,5.1,22.5,-14.9,5.1,x,x
O=C(CN1C(=O)c2cccc3cccc1c23)NC1CCCCC1,-1.1,8.0,x,10.5,x,4.2,x,x
CC(C)(C)n1nnnc1C(c1cccs1)N1CCN(Cc2ccccc2)CC1 (stereo not given),1.1,0.2,22.5,7.7,-6.0,-3.5,x,x
CCN(CC)CCNc1ncnc2c1sc1nc(N3CCCC3)c3c(c12)CC(C)(C)OC3,0.0,60.8*,100.5*,59.0*,19.6,2.9,31.9,x
O=Cc1cn(CC(=O)N2CCCCC2)c2ccccc12,1.5,-39.1,-4.2,-6.2,-4.1,7.4,x,x
CC1CCCCN1S(=O)(=O)c1ccc(S(=O)(=O)N2CCN(c3ccccc3)CC2)cc1 (stereo not given),-2.9,4.9,-1.2,56.6*,2.9,-1.0,-10.8,x
CCN1CCN(CCCNC(=O)c2ccc(/C=C3/Sc4ccccc4N(Cc4ccccc4F)C3=O)cc2)CC1,8.1,57.2*,97.8*,93.9*,103.5*,4.1,74.2*,24.1
CCCC(=O)Nc1cc(OC)c(C(=O)OC)cc1Cl,-8.2,-3.4,-3.2,-5.8,-8.9,0.4,x,x
C=CCn1c(SCC(=O)Nc2sccc2C(N)=O)nc2sc(CC)cc2c1=O,11.3,2.6,2.3,59.1*,15.1,7.3,38.5,74.4*
Fc1ccc(Nc2nc(N3CCOCC3)c3ccccc3n2)cc1,-11.7,39.0,x,51.6*,x,19.2,28.9,x
COc1cccc(NC(=O)CN(C)C(=O)c2cc(-c3ccc(F)cc3)nc3ccccc23)c1,24.8,38.6,x,62.3*,6.9,5.9,34.0,x
CCCC[C@@H](CN[C@H](C)CNC)NCC1CCC(C(C)(C)C)CC1 (stereo not given in full),20.9,41.5,x,100.2*,126.1*,93.4*,96.7*,55.9*
SMILES,SKKanGAS inh,T cruzi inh,Lmaj promast,Mdm2-MdmX inh,CSC inhib,Beta cell apopt,Mdm2 MdmX conf,Full FLuc ctr
Cc1nn(-c2ccccc2)c(N2CCCC2)c1/C=N/NC(=O)c1cc(-c2cccnc2)nc2ccccc12,26.3,57.1*,28.6,56.3*,15.1,1.2,21.8,x
CCc1nonc1NC(=O)c1oc2ccc(F)cc2c1C,-2.6,-10.8,x,-17.6,x,x,x,x
CCCC(=O)NC(c1ccc(OC)cc1)c1c(O)ccc2ccccc12 (stereo not given),8.8,0.5,x,50.1*,49.7,0.6,38.9,60.8*
O=c1cc(-c2c(F)c(F)c(F)c(F)c2F)oc2c(F)c(F)c(F)c(F)c12,9.2,60.6*,57.9*,100.4*,101.0*,106.8*,98.7*,0.6
Cc1cc(C)c2cc(CN(CCCN(C)C)C(=S)NCc3ccccc3)c(=O)[nH]c2c1,-0.2,52.8,100.0*,53.1*,24.3,1.7,29.8,x
O=C(CSc1n[nH]c(-c2cccnc2)n1)Nc1cccc(Cl)c1,-7.8,6.1,x,12.3,-2.4,2.3,x,x
COc1cccc(C(=O)Nc2ccc3nc(N4CCN(c5ncccn5)CC4)cc(C)c3c2)c1OC,x,x,34.3,97.9*,60.6,23.6,88.2*,6.8
COc1ccccc1-c1csc(NC(=O)c2cc(-c3cccs3)nc3ccccc23)n1,6.7,1.9,15.0,14.4,7.3,0.7,x,x
COC(=O)[C@H](Cc1c[nH]c2ccccc12)NC(=O)NCc1ccccc1,0.3,-7.3,x,34.6,-3.6,-4.9,x,x
N=c1c2c(n(Cc3cccc(Cl)c3)c3c1CCC3)CCCC2,0.0,58.4*,100.1*,58.0*,8.7,94.2*,41.6*,64.1*
CC(=O)n1cc(N(C(=O)CCl)c2ccc(Cl)cc2)c2ccccc21,13.7,65.6*,x,98.6*,29.9,0.7,100.0*,8.4
CCCCCCCCN1N=N[C@H]2[C@H]1[C@@H]1C[C@H]2N(C(=O)OC(C)(C)C)O1,x,x,x,23.8,x,x,x,x
COc1cccc(C=O)c1OC(=O)N1CCOCC1,-1.1,0.8,x,-57.6,x,x,x,x
CCc1cc2c(Nc3ccc(O)cc3)nc(C)nc2s1,10.7,-0.7,x,15.0,8.7,-3.5,x,x
COc1ccccc1OCC(=O)NNC(=O)C1CCN(c2ncnc3sc(C)c(C)c23)CC1,x,x,x,31.7,x,1.7,x,x
C=C1C(=O)O[C@@H]2C[C@@H](C)[C@@H]3C=CC(=O)[C@@]3(C)[C@@H](OC(C)=O)[C@H]12,-2.1,u,x,100.3*,85.0*,136.0*,99.6*,51.3*
